Measurements taken from ChEMBL document CHEMBL3400039, “Design, synthesis and in vitro cell-based evaluation of the anti-cancer activities of hispolon analogs” (Bioorg Med Chem, 2015).
Activity calls are given as the source filed them. No cut-off for these calls is given here.

Experiments:
PC-3 = assay: Cytotoxicity against human PC3 cells at 100 uM after 72 hrs by MTT assay; assay type: functional, cell-based
Procedure, shortened: (§1)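 Cells kept as adherent monolayers in DMEM with 10% FBS, 37°C, 5% CO2. Trypsin-harvested, seeded at 5 × 10^3 cells/well, then exposed to compound at 0.1 to 100 µM for 72 h. MTT (4 mg/ml) added for 4 h, formazan dissolved in DMSO, absorbance read at 570 nm. At least three experiments, each in triplicate; mean±SD.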

DU-145 [1] = assay: Cytotoxicity against human DU145 cells at 100 uM after 72 hrs by MTT assay; assay type: functional, cell-based; procedure, shortened: as §1
HCT-116 = assay: Cytotoxicity against human HCT116 cells at 100 uM after 72 hrs by MTT assay; assay type: functional, cell-based; procedure, shortened: as §1
S1 = assay: Cytotoxicity against human S1 cells at 100 uM after 72 hrs by MTT assay; assay type: functional, cell-based; procedure, shortened: as §1
MCF7 = assay: Cytotoxicity against human MCF7 cells at 100 uM after 72 hrs by MTT assay; assay type: functional, cell-based; procedure, shortened: as §1
MDA-MB-231 [2] = assay: Cytotoxicity against human MDA-MB-231 cells at 100 uM after 72 hrs by MTT assay; assay type: functional, cell-based; procedure, shortened: as §1
MDCK [3] = assay: Cytotoxicity against MDCK cells at 100 uM after 72 hrs by MTT assay; assay type: cell-based, Canis lupus familiaris; settings: dog; procedure, shortened: as §1
[4] = Cytotoxicity against mouse NIH/3T3 cells at 100 uM after 72 hrs by MTT assay; assay type: cell-based; settings: nih3t3, 72 h; procedure, shortened: as §1
HEK293 [5] = assay: Cytotoxicity against HEK293 cells expressing pcDNA3.1 at 100 uM after 72 hrs by MTT assay; assay type: cell-based; settings: human, hek293, 72 h; procedure, shortened: as §1
[6] = Cytotoxicity against human PC3 cells after 72 hrs by MTT assay; assay type: functional, cell-based; settings: PC-3, 72 h; procedure, shortened: as §1
DU-145 [7] = assay: Cytotoxicity against human DU145 cells after 72 hrs by MTT assay; assay type: functional, cell-based; settings: DU-145, 72 h; procedure, shortened: as §1
[8] = Cytotoxicity against human HCT116 cells after 72 hrs by MTT assay; assay type: functional, cell-based; settings: HCT-116, 72 h; procedure, shortened: as §1
[9] = Cytotoxicity against human S1 cells after 72 hrs by MTT assay; assay type: functional, cell-based; settings: S1, 72 h; procedure, shortened: as §1
MDA-MB-231 [10] = assay: Cytotoxicity against human MDA-MB-231 cells after 72 hrs by MTT assay; assay type: functional, cell-based; settings: MDA-MB-231, 72 h; procedure, shortened: as §1
MDCK [11] = assay: Cytotoxicity against MDCK cells after 72 hrs by MTT assay; assay type: cell-based; settings: Canis lupus familiaris; procedure, shortened: as §1
[12] = Cytotoxicity against mouse NIH/3T3 cells after 72 hrs by MTT assay; assay type: cell-based; settings: NIH3T3, 72 h; procedure, shortened: as §1
HEK293 [13] = assay: Cytotoxicity against HEK293 cells expressing pcDNA3.1 after 72 hrs by MTT assay; assay type: cell-based; settings: Homo sapiens, HEK293, 72 h; procedure, shortened: as §1
HEK293 [14] = assay: Cytotoxicity against HEK293 cells expressing ABCB1 after 72 hrs by MTT assay; assay type: functional, cell-based; settings: Homo sapiens, HEK293, 72 h; procedure, shortened: as §1
HEK293 [15] = assay: Resistance index, ratio of IC50 for HEK293 cells expressing ABCB1 to IC50 for HEK293 cells expressing pcDNA3.1; set-up: species or system Homo sapiens
Procedure, shortened: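 Fold resistance is the IC50 in P-glycoprotein-overexpressing HEK293/ABCB1 cells divided by the IC50 in empty-vector HEK293/pcDNA3.1 cells. IC50s from the 72 h MTT assay; paclitaxel was the positive-control ABCB1 substrate.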

Row | SMILES | Activity (PC-3) | Activity (DU-145 [1]) | Activity (HCT-116) | Activity (S1) | Activity (MCF7) | Activity (MDA-MB-231 [2]) | Activity (MDCK [3]) | Activity [4] | Activity (HEK293 [5]) | IC50 [6] [µM] | IC50 (DU-145 [7]) [µM] | IC50 [8] [µM] | IC50 [9] [µM] | IC50 (MDA-MB-231 [10]) [µM] | IC50 (MDCK [11]) [µM] | IC50 [12] [µM] | IC50 (HEK293 [13]) [µM] | IC50 (HEK293 [14]) [µM] | Ratio IC50 (HEK293 [15])
1 | COc1ccc(CCc2cc(C)n[nH]2)cc1 | inactive | inactive | inactive | inactive | inactive | inactive | Non-toxic | Non-toxic | Non-toxic |  |  |  |  |  |  |  |  |  | 
2 | COc1ccc(CCc2cc(C)no2)cc1 | inactive | inactive | inactive | inactive | inactive | inactive | Non-toxic | Non-toxic | Non-toxic |  |  |  |  |  |  |  |  |  | 
3 | COc1ccc(/C=C/C(=O)CC(C)=O)cc1 |  |  |  |  |  |  |  |  |  | 15.8 | 9.1 | 11.9 | 44.6 | 25 | 41.6 | 48.2 | 18.7 | 16.3 | 0.9
4 | COc1ccc(CCC(=O)CC(C)=O)cc1 | inactive | inactive | inactive | inactive | inactive | inactive | Non-toxic | Non-toxic | Non-toxic |  |  |  |  |  |  |  |  |  | 
5 | COc1cc(/C=C/c2cc(C)no2)ccc1O |  |  |  |  |  |  |  |  |  | 20.9 | 28.9 | 33.4 | 50.5 | 34.6 | 29.8 | > 100 | 36.2 | 41.3 | 1.1
6 | COc1ccc(/C=C/c2cc(C)n[nH]2)cc1OC |  |  |  |  |  |  |  |  |  | 12.6 | 18.5 | 51.3 | 22.4 | 38.8 | 54.1 | 68.4 |  | 33.2 | 1.4
7 | Cc1cc(/C=C/c2ccc(O)cc2)on1 |  |  |  |  |  |  |  |  |  | 50.2 | 67.2 | 67.9 | 44.2 | 55.5 | 58.3 | 88.5 |  |  | 1
8 | CC(=O)CC(=O)CCc1ccc(O)cc1 | inactive | inactive | inactive | inactive | inactive | inactive | Non-toxic | Non-toxic | Non-toxic |  |  |  |  |  |  |  |  |  | 
9 | COc1ccc(CCc2cc(C)n[nH]2)cc1OC | inactive | inactive | inactive | inactive | inactive | inactive | Non-toxic | Non-toxic | Non-toxic |  |  |  |  |  |  |  |  |  | 
10 | COc1cc(CCc2cc(C)no2)ccc1O | inactive | inactive | inactive | inactive | inactive | inactive | Non-toxic | Non-toxic | Non-toxic |  |  |  |  |  |  |  |  |  | 
11 | Cc1cc(/C=C/c2ccc(O)c(O)c2)[nH]n1 |  |  |  |  |  |  |  |  |  | 23.2 | 33.1 |  | 55.3 |  | > 100 | 88.4 | 29.7 | 39.4 | 1.3
12 | Cc1cc(CCc2ccc(O)cc2)[nH]n1 | inactive | inactive | inactive | inactive | inactive | inactive | Non-toxic | Non-toxic | Non-toxic |  |  |  |  |  |  |  |  |  | 
13 | COc1ccc(CCc2cc(C)no2)cc1OC | inactive | inactive | inactive | inactive | inactive | inactive | Non-toxic | Non-toxic | Non-toxic |  |  |  |  |  |  |  |  |  | 
14 | COc1cc(CCc2cc(C)n[nH]2)ccc1O | inactive | inactive | inactive | inactive | inactive | inactive | Non-toxic | Non-toxic | Non-toxic |  |  |  |  |  |  |  |  |  | 
15 | CC(=O)O[C@H]1C(=O)[C@@]2(C)[C@H]([C@H](OC(=O)c3ccccc3)[C@]3(O)C[C@H](OC(=O)[C@H](O)[C@@H](NC(=O)c4ccccc4)c4ccccc4)C(C)=C1C3(C)C)[C@]1(OC(C)=O)CO[C@@H]1C[C@@H]2O [PACLITAXEL] |  |  |  |  |  |  |  |  |  |  |  |  |  |  |  |  | 0.04 | 0.36 | 9
16 | Cc1cc(/C=C/c2ccc(O)cc2)[nH]n1 |  |  |  |  |  |  |  |  |  | 48.1 |  | 38.8 | 32.9 | 23.2 | 80 | 59.2 | 77.4 | 68.9 | 0.9
17 | CC(=O)CC(=O)/C=C/c1ccc(O)cc1 |  |  |  |  |  |  |  |  |  | 20.2 | 8.8 | 36.5 | 10.6 | 6.8 | 30.6 | 18.9 |  | 11.6 | 1.1
18 | COc1ccc(CCC(=O)CC(C)=O)cc1OC | inactive | inactive | inactive | inactive | inactive | inactive | Non-toxic | Non-toxic | Non-toxic |  |  |  |  |  |  |  |  |  | 
19 | COc1cc(/C=C/c2cc(C)[nH]n2)ccc1O |  |  |  |  |  |  |  |  |  | 16.5 | 32.2 | 78.8 | 29.4 | 67 | 35.4 | 66.3 | 47.7 | 45.2 | 0.9
20 | Cc1cc(CCc2ccc(O)cc2)on1 | inactive | inactive | inactive | inactive | inactive | inactive | Non-toxic | Non-toxic | Non-toxic |  |  |  |  |  |  |  |  |  | 
